Test results published in ChEMBL document CHEMBL2034888, “Synthesis, anticonvulsant activity, and neuropathic pain-attenuating activity of N-benzyl 2-amino-2-(hetero)aromatic acetamides” (Bioorg Med Chem, 2012).

Legend:
Mus musculus [1] = assay: Anticonvulsant activity in ip dosed NMRI mouse assessed as protection against maximal electroshock-induced seizure after 30 mins postdose; format: functional; settings: 0.5 h
Method in brief: (§1)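 Adult male NMRI mice given compound intraperitoneally; maximal electroshock seizure test run 30 min after dosing. Where a dose–response was run, ED50 in mg/kg was derived. Otherwise a minimal active dose was reported, or the percentage of mice protected at a single dose.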

Mus musculus [2] = assay: Toxicity in ip dosed NMRI mouse assessed as writhings at 130 mg/kg, ip after 30 mins; format: organism-based; set-up: dose 130 mg/kg, route intraperitoneal; settings: in vivo, 0.5 h
Method in brief: (§2)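 Adult male NMRI mice were dosed ip. Whole-animal pharmacological observation was made at the stated mg/kg dose, recording tremors, convulsions, writhing, impaired gait or mortality. Timing was 30 min post-dose.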

Mus musculus [3] = assay: Anticonvulsant activity in ip dosed NMRI mouse assessed as protection against 6 Hz psychomotor seizure after 30 mins; format: functional; settings: 0.5 h
Method in brief: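 Adult male NMRI mice dosed ip. Psychomotor seizures were induced by 6 Hz stimulation at 44 mA, 30 min after administration. ED50 in mg/kg was derived where determinable, otherwise a minimal active dose was reported.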

Mus musculus [4] = assay: Antinociceptive activity in ip dosed NMRI mouse neuropathic pain model assessed as protection against formalin-induced nociceptive behaviour after 30 mins; format: functional; settings: 0.5 h
Method in brief: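 Formalin test in adult male NMRI mice used as a prescreen for pain attenuation, 30 min after ip administration. ED50 in mg/kg was derived where possible. Otherwise the percent protected after a single stated dose was reported.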

Mus musculus [5] = assay: Toxicity in ip dosed NMRI mouse assessed as convulsions at 130 mg/kg, ip after 30 mins; format: organism-based; set-up: dose 130 mg/kg, route intraperitoneal; settings: in vivo, 0.5 h; method in brief: as §2
Mus musculus [6] = assay: Protective index, ratio of TD50 for NMRI mouse to ED50 for anticonvulsant activity in ip dosed NMRI mouse by maximal electroshock seizure test; format: functional
[7] = Neurotoxicity in ip dosed NMRI mouse after 30 mins by rotorod test; format: toxicity, organism-based; settings: in vivo
Method in brief: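 Neurological impairment was scored by rotorod in adult male NMRI mice 30 min after ip dosing. TD50 in mg/kg was derived where possible, otherwise the maximal tolerated dose was given.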

Mus musculus [8] = assay: Protective index, ratio of TD50 for NMRI mouse to ED50 for antinociceptive activity in ip dosed NMRI mouse neuropathic pain model; format: functional
Mus musculus [9] = assay: Toxicity in ip dosed NMRI mouse assessed as impaired gait at 100 mg/kg, ip after 30 mins; format: organism-based; set-up: dose 100 mg/kg, route intraperitoneal; settings: in vivo, 0.5 h; method in brief: as §2
Mus musculus [10] = assay: Toxicity in ip dosed NMRI mouse assessed as tremors at 100 mg/kg, ip after 30 mins; format: organism-based; set-up: dose 100 mg/kg, route intraperitoneal; settings: in vivo, 0.5 h; method in brief: as §2
Mus musculus [11] = assay: Anticonvulsant activity in NMRI mouse assessed as protection against maximal electroshock-induced seizure at 140 mg/kg, ip after 30 mins; format: functional; settings: route intraperitoneal; method in brief: as §1
[12] = Neurotoxicity in ip dosed albino CF-1 mouse by rotorod test; format: toxicity, organism-based; settings: in vivo
Mus musculus [13] = assay: Anticonvulsant activity in ip dosed albino CF-1 mouse assessed as protection against maximal electroshock-induced seizure after 0.5 hrs; format: functional; settings: albino CF-1, ip
Mus musculus [14] = assay: Anticonvulsant activity in ip dosed albino CF-1 mouse assessed as protection against maximal electroshock-induced seizure; format: functional; settings: albino CF-1, ip
[15] = Neurotoxicity in ip dosed albino CF-1 mouse by horizontal screen test; format: toxicity, organism-based; settings: in vivo
[16] = Neurotoxicity in ip dosed albino CF-1 mouse after 30 mins by rotorod test; format: toxicity, organism-based; settings: in vivo

SMILES | ED50 (Mus musculus [1]) | ED50 (Mus musculus [3]) | ED50 (Mus musculus [4]) | ED50 (Mus musculus [13]) | further results
NC(C(=O)NCc1ccccc1)c1ccc2ccccc2n1 (racemic) | > 41 mg/kg | > 130 mg/kg | 54 mg/kg | – | Activity (Mus musculus [2]): Toxic; Activity (Mus musculus [5]): Toxic
NC(C(=O)NCc1ccccc1)c1cnc2ccccc2n1 (racemic) | > 120 mg/kg | > 120 mg/kg | 42 mg/kg | – | –
NC(C(=O)NCc1ccccc1)c1ccco1 (racemic) | 85 mg/kg | > 150 mg/kg | 29 mg/kg | – | Ratio TD50/ED50 (Mus musculus [6]): >1.8; TD50 at 0.5 h [7]: > 150 mg/kg; Ratio TD50/ED50 (Mus musculus [8]): >5.1
Cc1ccc(C(N)C(=O)NCc2ccccc2)o1 (racemic) | – | > 140 mg/kg | > 78 mg/kg | – | minimal effective dose (Mus musculus [1]; read-out: MED): 100 mg/kg; Activity (Mus musculus [9]): Toxic; Activity (Mus musculus [10]): Toxic; Activity (Mus musculus [11]): 100%
CC(=O)NC(C(=O)NCc1ccccc1)c1cccs1 (racemic) | – | – | – | 45 mg/kg | TD50 [12]: 30 mg/kg
CC(=O)NC(C(=O)NCc1ccccc1)c1cc2ccccc2s1 (racemic) | – | – | – | – | TD50 [12]: 100 mg/kg; ED50 (Mus musculus [14]): 100 mg/kg
CC(=O)NC(C(=O)NCc1ccccc1)c1ccccc1 (racemic) | – | – | – | 32 mg/kg | TD50 [15]: > 40 mg/kg
CC(=O)NC(C(=O)NCc1ccccc1)c1ccco1 (racemic) | – | – | – | 10 mg/kg | TD50 at 0.5 h [16]: 40 mg/kg
CC(=O)NC(C(=O)NCc1ccccc1)c1ccccn1 (racemic) | – | – | – | 11 mg/kg | TD50 [12]: 25 mg/kg
CC(=O)NC(C(=O)NCc1ccccc1)c1cnccn1 (racemic) | – | – | – | 15 mg/kg | TD50 at 0.5 h [16]: 58 mg/kg
CC(=O)NC(C(=O)NCc1ccccc1)c1nccs1 (racemic) | – | – | – | 12 mg/kg | TD50 at 0.5 h [16]: 69 mg/kg
CC(=O)NC(C(=O)NCc1ccccc1)c1ccc(C)o1 (racemic) | – | – | – | 19 mg/kg | TD50 at 0.5 h [16]: 75 mg/kg
COC[C@@H](NC(C)=O)C(=O)NCc1ccccc1 [LACOSAMIDE] | 3.3 mg/kg | 10 mg/kg | 15 mg/kg | – | Ratio TD50/ED50 (Mus musculus [6]): 5.8; Ratio TD50/ED50 (Mus musculus [8]): 1.3
CCC1(c2ccccc2)C(=O)NC(=O)NC1=O [PHENOBARBITAL] | 22 mg/kg | – | – | – | –
CCCC(CCC)C(=O)[O-].[Na+] [VALPROATE SODIUM] | 270 mg/kg | – | – | – | –
